According to PubChem BioAssay:
Calls of active or inactive are those of the source.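 The calls were made as follows, unless noted: active = inhibition at or above 50% relative to wild type and mutant plate controls; inactive = inhibition below 50%.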

Columns and labels:
[1] = inhibitors of TNFa-induced NFkB p65 translocation, primary screen, imaging, HUVEC, MLSMR starter and 10KST1 sets (AID 438;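 active = inhibition above 20% together with a positive visual image hit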;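 also: compound added about 3h40 before a 20 min TNFalpha stimulation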;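 as to inhibition: signal is the nuclear over cytoplasmic p65 intensity ratio per well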); conditions: HUVEC TNFa-induced p65 nuclear translocation; cell count: measured here: nuclei count (cytotoxicity indicator), at 2.08 µM; inhibition: at 2 µM, stronger effect = higher value, 0% TNFa-plus-vehicle, 100% no-TNFa wells
[2] = endothelial E-selectin expression blockers – imaging, HUVEC, immunofluorescence, MLSMR starter and 10KST1 sets, primary screen (AID 487;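 active = visually confirmed hit in the image check and inhibition above 20%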;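 as to inhibition: signal is fraction of cell area covered by stained E-selectin grains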;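 as to nuclei count: 100% = median nuclei count of all wells on the same plate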); conditions: HUVEC TNFalpha-induced E-selectin immunofluorescence imaging, at 2 µM; inhibition: stronger effect = higher value; nuclei count: measured here: cell number, toxicity
[3] = Primary imaging screen for DUSP6 inhibitors that restore phospho-Erk in transfected HeLa cells, chemical complementation (AID 609;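 active = compounds giving at least 50% inhibition in the cell-based MKP-3 phosphatase rescue imaging test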;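 as to inhibition: phospho-Erk level distribution per well compared with pooled transfected vehicle control wells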); conditions: HeLa MKP-3 transfected, phospho-Erk imaging KS statistic, at 10 µM, cells stimulated with TPA for 15 min
[4] = target: Dual specificity protein phosphatase 6 (Homo sapiens) (UniProt Q16828); test: as above; conditions: HeLa MKP-3 transfected, phospho-Erk imaging KS statistic; at 10 µM; stronger effect = higher value; cells stimulated with TPA for 15 min
Chain of Dual specificity protein phosphatase 6 (Homo sapiens) (Q16828 whole entry, looked up): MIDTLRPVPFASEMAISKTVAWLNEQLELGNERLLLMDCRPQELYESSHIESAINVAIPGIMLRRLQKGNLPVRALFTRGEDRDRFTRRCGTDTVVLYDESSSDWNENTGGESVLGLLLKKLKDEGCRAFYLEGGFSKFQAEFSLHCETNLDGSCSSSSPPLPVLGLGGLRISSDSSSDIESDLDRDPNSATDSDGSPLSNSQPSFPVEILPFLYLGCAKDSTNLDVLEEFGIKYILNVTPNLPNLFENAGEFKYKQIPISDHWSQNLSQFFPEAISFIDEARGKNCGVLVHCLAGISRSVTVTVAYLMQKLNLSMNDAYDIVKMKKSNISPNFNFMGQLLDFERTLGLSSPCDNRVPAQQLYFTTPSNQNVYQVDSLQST

[5] = target: Voltage-gated potassium channel subunit beta-2 (Rattus norvegicus) (UniProt P62483); test: inhibitors of rat Kvbeta2 reductase activity – biochemical, NADPH fluorescence, primary screen (AID 622;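 active = fluorescence slope higher than the sample average by over 3 SD, cut at about -0.22 in these data, passing the limit was not always enough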;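 also: slope of raw intensity against log time taken from 70 to 1610 s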); conditions: recombinant KvBeta, 4-cyanobenzaldehyde reduction, at 10 µM, stronger effect = higher value
Chain of Voltage-gated potassium channel subunit beta-2 (Rattus norvegicus) (P62483 whole entry, looked up): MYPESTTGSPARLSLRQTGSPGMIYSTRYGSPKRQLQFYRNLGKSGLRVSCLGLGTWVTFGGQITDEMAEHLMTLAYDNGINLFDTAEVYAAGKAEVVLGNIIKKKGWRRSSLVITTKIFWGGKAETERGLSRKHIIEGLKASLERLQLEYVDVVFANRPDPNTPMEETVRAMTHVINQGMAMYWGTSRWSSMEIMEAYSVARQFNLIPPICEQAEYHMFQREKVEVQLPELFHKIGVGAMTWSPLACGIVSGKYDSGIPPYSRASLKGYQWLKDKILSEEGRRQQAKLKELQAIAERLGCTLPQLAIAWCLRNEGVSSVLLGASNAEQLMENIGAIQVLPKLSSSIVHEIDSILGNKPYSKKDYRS

[6] = target: Voltage-gated potassium channel subunit beta-2 (Rattus norvegicus) (UniProt P62483); test: enhancers of rat Kvbeta2 NADPH turnover – biochemical, NADPH fluorescence, primary screen (AID 623;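 active = NADPH fluorescence slope more negative than the mean of all samples by about 3 SD, 99.7% confidence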;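 also: fluorescence intensity change per second fitted from 20 to 320 s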); conditions: Recombinant KvBeta, NADPH fluorescence decrease slope, 10 min; at 10 µM; stronger effect = lower value
[7] = target: Muscarinic acetylcholine receptor M4 (Homo sapiens) (UniProt P08173); test: M4-linked GIRK flux change, two-sided – cell-based, HEK293 M4/GIRK, thallium flux, BTC-AM, M4 allosteric agonist project, primary screen (AID 625;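 active = fluorescence slope after compound addition differing from the mean of all tested samples at 99.7% confidence, mostly higher but some lower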;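 also: thallium influx through GIRK channels coupled to M4 in HEK293 cells with BTC-AM dye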); conditions: at 10 µM, actives lie on both sides
Chain of Muscarinic acetylcholine receptor M4 (Homo sapiens) (P08173 whole entry, looked up): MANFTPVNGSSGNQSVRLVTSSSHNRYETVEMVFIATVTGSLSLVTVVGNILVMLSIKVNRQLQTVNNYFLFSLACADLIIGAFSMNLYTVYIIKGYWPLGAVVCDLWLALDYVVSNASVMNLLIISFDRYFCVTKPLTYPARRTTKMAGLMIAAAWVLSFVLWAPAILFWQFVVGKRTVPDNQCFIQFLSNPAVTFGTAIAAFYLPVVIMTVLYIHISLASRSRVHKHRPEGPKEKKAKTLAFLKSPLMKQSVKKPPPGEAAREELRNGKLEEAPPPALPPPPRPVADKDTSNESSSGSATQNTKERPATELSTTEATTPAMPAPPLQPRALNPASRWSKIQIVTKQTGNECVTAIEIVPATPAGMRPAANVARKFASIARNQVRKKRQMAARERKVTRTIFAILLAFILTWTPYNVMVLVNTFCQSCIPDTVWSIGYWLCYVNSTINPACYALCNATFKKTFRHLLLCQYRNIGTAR
Summary of the method: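 assay system = HEK293 cells with M4 receptor and GIRK channels | medium = pH 7.3 thallium assay buffer | doses = 10 µM final, single point | timing = cells overnight at 37 °C, BTC-AM loading 1 h, reads 2 min total | signal = BTC-AM fluorescence, 1 Hz kinetic reads | read-out = post-addition slope, 15–24 s, of baseline-normalized fluorescence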

[8] = inhibitors of larval lipid processing in zebrafish, primary screen, whole organism, PED6 fluorescence, gall bladder and intestine (AID 686;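 active = a full or partial loss of lipid-probe fluorescence in the fish gall bladder, intestine or both, judged by eye; inactive = no fluorescence loss, or compound toxic to the fish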;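 also: larvae 5 to 7 days old with five fish per well; signal comes from phospholipase A2 cleavage of quenched PED6 carried via bile; overnight exposure to compound and PED6 before scoring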); conditions: Zebrafish larvae PED6 lipid processing, fluorescence scoring; screened at 20 µM (by protocol)
Summary of the method: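 Also added: quenched phospholipase substrate PED6, 100 nM final, ingested by larvae; System: zebrafish larvae, 5-7 d; Quantity: 5 larvae per well; Compound: 20 µM single dose; Schedule: overnight compound and PED6 incubation; Read-out: visual per-well fluorescence inhibition score; Measured by: By-eye fluorescence microscopy; Medium: E3.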

[9] = loss of swimming-algae plug formation – whole organism, Chlamydomonas reinhardtii, WT vs cilia-less mutant, absorbance, 96-well, primary screen (AID 463189); conditions: Chlamydomonas reinhardtii gravitaxis, OD600 absorbance, 2 days; at 10 µM; stronger effect = higher value;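 also: 0% = wild type cc124 cells in DMSO and 100% = ciliumless bld1 mutant cells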
[10] = measured here: cell density z-score
[11] = measured here: nuclear c-Myc green intensity z-score
[12] = measured here: nuclear pErk red intensity z-score, stronger effect = higher value

SMILES	cell count [1]	inhibition [1]	inhibition [2]	nuclei count [2]	z-score [3, 10]	z-score [3, 11]	z-score [3, 12]	inhibition [4]	fluorescence slope [5]	NADPH fluorescence slope [6]	fluorescence slope [7]	outcome [8]	inhibition [9]
CCc1nc2n[nH]c(N)c2c2c1CCCC2	410	-3% (inactive)	-224% (inactive)	194%	1.38	-1.2	-1.94	5.42% (inactive)	-0.476 (inactive)	-5.3e-05 (inactive)	0.00476 (inactive)	inactive; toxic	2.25% (inactive)
COc1ccc(OC)c(NS(=O)(=O)c2ccc(N3CCCC3=O)cc2)c1	645	24% (active)	-344% (inactive)	139%	1.32	-0.903	-0.414	-3.97% (inactive)	-0.465 (inactive)	-0.000177 (inactive)	0.00599 (inactive)	inactive	14% (inactive)
CC(=O)N(Cc1ccccc1)c1ccc(C(=O)O)cc1	486	-9.7% (inactive)	-65.3% (inactive)	95.1%	-0.584	0.905	1.49	3.42% (inactive)	-0.454 (inactive)	3.6e-05 (inactive)	0.00471 (inactive)	inactive	18% (inactive)
CC(O)CNc1nc2c(c(=O)n(C)c(=O)n2C)n1Cc1cccc(C(F)(F)F)c1 (stereo not drawn)	679	-9.1% (inactive)	-182% (inactive)	176%	0.999	-1.51	-1.36	11.9% (inactive)	-0.511 (inactive)	-5e-05 (inactive)	0.00932 (inactive)	inactive	4.09% (inactive)
O=C(COc1ccc(F)cc1)OCCN1CCOCC1	565	-8.9% (inactive)	-82.4% (inactive)	135%	-1.31	0.0144	2.07	-10.6% (inactive)	-0.449 (inactive)	-0.000116 (inactive)	0.00404 (inactive)	inactive	-2.61% (inactive)
CCOC(=O)c1ccc(NC(=O)COc2ccccc2OC)cc1	668	-1.6% (inactive)	26.3% (inactive)	179%	1.9	0.486	-1.19	33.3% (inactive)	-0.465 (inactive)	-0.000105 (inactive)	0.00666 (inactive)	inactive	-9.5% (inactive)
Cn1ncc(N=Cc2c(O)ccc3ccccc23)c1C(=O)N1CCOCC1	713	-2.5% (inactive)	-43.6% (inactive)	175%	0.977	0.19	0.26	3.97% (inactive)	-0.482 (inactive)	-9.8e-05 (inactive)	0.00513 (inactive)	inactive	11.5% (inactive)
N#Cc1nc(COc2ccccc2F)oc1NCCCn1ccnc1	465	-4% (inactive)	-87.7% (inactive)	136%	-0.925	1.53	1.43	-0.624% (inactive)	-0.414 (inactive)	-2.3e-05 (inactive)	0.00507 (inactive)	inactive	-8.85% (inactive)
NC(=O)C(c1ccccc1)C1CCCC1 (stereo not drawn)	603	-8.2% (inactive)	-33.8% (inactive)	113%	1.58	-0.32	-0.629	-3.95% (inactive)	-0.409 (inactive)	-4.8e-05 (inactive)	0.00443 (inactive)	inactive	-3.81% (inactive)
O=c1cc(N2CCCCC2)nc2n1CCCS2	568	2.3% (inactive)	20.6% (inactive)	149%	0.266	-0.928	-0.473	29.7% (inactive)	-0.39 (inactive)	-1.9e-05 (inactive)	0.00586 (inactive)	inactive	33.9% (inactive)
Cc1cccc(-c2nnc3n2N=C(c2ccc(Br)cc2)CS3)c1	769	-2.9% (inactive)	-27.2% (inactive)	176%	-0.385	0.639	0.0185	-2.91% (inactive)	-0.433 (inactive)	-5.4e-05 (inactive)	0.006 (inactive)	inactive	-0.766% (inactive)
